Test [1] addresses T1, Phospholipase A2, membrane associated (Homo sapiens, UniProt P14555).
T1 sequence (P14555 whole entry): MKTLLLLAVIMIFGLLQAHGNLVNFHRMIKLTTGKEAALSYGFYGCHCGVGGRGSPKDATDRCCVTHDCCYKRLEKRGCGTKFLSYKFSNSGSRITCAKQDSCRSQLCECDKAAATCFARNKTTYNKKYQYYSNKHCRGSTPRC
In words: Inhibition of human nonpancreatic secretory phospholipase A2. Summed up: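 Inhibitor preincubated with substrate 10 min at 25 °C. Enzyme added to start; ex 377/em 470 nm read kinetically for 20 min. IC50 from initial rates via V0/V = 1 + [I]/IC50; three separate experiments.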

The target in test [2] is T2, Leukotriene A-4 hydrolase (Homo sapiens, UniProt P09960).
T2 sequence (P09960 whole entry): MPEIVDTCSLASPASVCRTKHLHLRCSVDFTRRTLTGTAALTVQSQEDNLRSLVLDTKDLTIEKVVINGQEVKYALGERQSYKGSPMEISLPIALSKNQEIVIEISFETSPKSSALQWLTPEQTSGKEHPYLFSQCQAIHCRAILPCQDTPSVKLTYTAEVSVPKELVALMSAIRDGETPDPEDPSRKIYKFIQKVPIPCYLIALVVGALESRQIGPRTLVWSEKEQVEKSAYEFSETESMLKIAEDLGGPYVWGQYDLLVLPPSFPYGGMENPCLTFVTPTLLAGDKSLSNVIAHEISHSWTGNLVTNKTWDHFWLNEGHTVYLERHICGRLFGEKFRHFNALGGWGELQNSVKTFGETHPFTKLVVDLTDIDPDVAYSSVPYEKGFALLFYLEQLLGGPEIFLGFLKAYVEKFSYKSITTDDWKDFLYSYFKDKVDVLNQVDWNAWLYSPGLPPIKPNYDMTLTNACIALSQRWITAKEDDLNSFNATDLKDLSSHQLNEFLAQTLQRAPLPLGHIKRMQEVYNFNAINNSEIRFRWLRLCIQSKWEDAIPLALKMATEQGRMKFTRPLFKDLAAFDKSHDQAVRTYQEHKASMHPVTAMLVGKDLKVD
In words: Inhibition of epoxide hydrolase activity of human leukotriene A4 hydrolase assessed as LTB4 level by ELISA. Summed up: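 LTA4 prepared by hydrolysing LTA4 methyl ester in cold acetone/NaOH under nitrogen. Enzyme (300 ng) preincubated with compound 15 min at 37 °C in 10 mM sodium phosphate pH 7.4, 4 mg/mL BSA, 5% DMSO. Reaction started with LTA4 (150 nM final), 10 min at 37 °C, stopped by dilution into buffer; LTB4 measured by ELISA. Three separate experiments.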
(In general: In an ELISA, binding on a coated surface is turned into a signal by an enzyme label.)

Test [3] addresses T2, Leukotriene A-4 hydrolase. In words: Inhibition of aminopeptidase activity of human leukotriene A4 hydrolase assessed as para-nitroanilide release by spectrophotometry. Summed up: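 Enzyme (1-20 µg) in 50 mM Tris-HCl pH 8.0 with 100 mM NaCl at 37 °C; inhibitor preincubated 2 min; 5% v/v DMSO final. Started with 0.125 mM Ala-p-nitroanilide; p-NA formation followed at 405 nm for 15 min, quantified against p-NA standard curve. IC50 from initial rates across inhibitor concentrations via V0/V = 1 + [I]/IC50; three separate experiments.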

In the case of `NCCc1c[nH]c2c(OCc3ccccc3)cccc12`, the IC50 – broadly, the concentration that inhibits the measured activity by half – was 52.5 µM in test [1], 217 µM in test [2] and 12.5 µM in test [3].

On to `NC(Cc1c[nH]c2ccc(OCc3ccccc3)cc12)C(=O)O` (stereo not given), for which the IC50 in test [1] worked out at 42.1 µM; in test [2], 231 µM; in test [3] it was 17.3 µM.

On to `O=C(C[n+]1ccc(Cc2ccc([N+](=O)[O-])cc2)cc1)c1ccccc1`, for which the IC50 in test [1] came out at 43.7 µM; in test [2], 386 µM; in test [3], 23.4 µM.

Turning to `NCCOc1ccc(Oc2ccccc2)cc1`, in test [1], the IC50 was 7.3 µM.

The values above are taken from ChEMBL document CHEMBL1151772, “Discovery of multitarget inhibitors by combining molecular docking with common pharmacophore matching” (J Med Chem, 2008).
